# Legend:
# [1] = Time of maximum concentration achieved in rat plasma when administered intravenously at a dose of 10 mg/kg; type: ADME, organism-based; parameters: dose 10 mg/kg, route intravenous; conditions: iv
# In short: (§1)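 Male Fischer 344 rats dosed iv or ip at 10 mg/kg, or orally at 10 or 100 mg/kg; five rats per route and dose. Blood and brain taken from one rat per time point (0.25, 0.5, 1, 2, 4 h after iv/ip; 0.5, 1, 2, 4, 6 h after po). Plasma and brain homogenates derivatized, extracted, assayed by negative-ion chemical ionization GCMS (LOQ 100 pg/mL plasma, 1 ng/g brain).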
# [2] = Brain concentration after 0.5 hr at a dose of 10 mg/kg when administered perorally; conditions: po
# [3] = Brain concentration after 1 hr at a dose of 10 mg/kg when administered intraperitoneally; conditions: ip
# [4] = Maximum concentration achieved in rat brain when administered perorally at a dose of 100 mg/kg; type: ADME, organism-based; parameters: dose 100 mg/kg, route oral; conditions: po; in short: as §1
# [5] = Plasma concentration after 0.5 hr at a dose of 10 mg/kg when administered intraperitoneally; conditions: ip
# [6] = Clearance rate in rat plasma when administered intravenously at a dose of 10 mg/kg; type: ADME, organism-based; parameters: dose 10 mg/kg, route intravenous; conditions: iv, read-out: Clp (converted)
# In short: (§2)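 Male Fischer 344 rats were dosed at 10 mg/kg iv, 10 mg/kg ip, or 10 or 100 mg/kg po, with five rats per route and dose. One rat was sampled for blood and brain at each time: 0.25, 0.5, 1, 2 and 4 h after iv/ip, and 0.5, 1, 2, 4 and 6 h after po. Plasma and brain homogenates were derivatized, extracted and quantified by negative-ion chemical ionization GCMS (LOQ 100 pg/mL plasma, 1 ng/g brain).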
# [7] = Plasma concentration after 1 hr at a dose of 10 mg/kg when administered intravenously; conditions: iv
# [8] = Brain concentration after 1 hr at a dose of 10 mg/kg when administered perorally; conditions: po
# [9] = Half-life in rat brain when administered intravenously at a dose of 10 mg/kg; type: ADME, organism-based; parameters: dose 10 mg/kg, route intravenous; conditions: iv
# [10] = Half-life in rat plasma when administered intraperitoneally at a dose of 10 mg/kg; type: ADME, organism-based; parameters: dose 10 mg/kg, route intraperitoneal; conditions: ip; in short: as §2
# Rattus norvegicus [11] = assay: Volume of distribution in rat plasma when administered intravenously at a dose of 10 mg/kg; conditions: in vivo, iv
# [12] = Half-life in rat plasma when administered perorally at a dose of 100 mg/kg; type: ADME, organism-based; parameters: dose 100 mg/kg, route oral; conditions: po; in short: as §1
# [13] = Plasma concentration after 1 hr at a dose of 10 mg/kg when administered perorally; conditions: po
# [14] = Brain concentration after 0.5 hr at a dose of 10 mg/kg when administered intravenously; conditions: iv
# Rattus norvegicus [15] = assay: Area under curve was evaluated in rat plasma when administered intraperitoneally at a dose of 10 mg/kg for infinite hours; type: ADME, organism-based; parameters: time infinity, dose 10 mg/kg, route intraperitoneal; conditions: in vivo, ip; in short: as §2
# [16] = Plasma concentration after 4 hr at a dose of 100 mg/kg when administered perorally; conditions: po
# [17] = Time of maximum concentration achieved in rat plasma when administered perorally at a dose of 100 mg/kg; type: ADME, organism-based; parameters: dose 100 mg/kg, route oral; conditions: po; in short: as §1
# Rattus norvegicus [18] = assay: Area under curve was evaluated in rat brain when administered intraperitoneally at a dose of 10 mg/kg for infinite hours; type: ADME, organism-based; parameters: time infinity, dose 10 mg/kg, route intraperitoneal; conditions: in vivo, ip
# [19] = Binding affinity for Group II Metabotropic glutamate receptor was measured using [3H]glutamate in rat forebrain membranes; type: cell membranes, Membrane
# In short: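 ACPD-sensitive [³H]glutamate binding to group II mGluRs in rat forebrain membranes, reported as IC50. Most values are single-point determinations; others are averages of two or three determinations. Values in parentheses are percent radioligand displacement at 1 μM.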
# [20] = Plasma concentration after 0.5 hr at a dose of 100 mg/kg when administered perorally; conditions: po
# [21] = Plasma concentration after 2 hr at a dose of 10 mg/kg when administered intravenously; conditions: iv
# [22] = Plasma concentration after 1 hr at a dose of 100 mg/kg when administered perorally; conditions: po
# [23] = Brain concentration after 4 hr at a dose of 10 mg/kg when administered intravenously; conditions: iv
# in vivo [24] = conditions: brain, ip, 10 mg/kg
# in vivo [25] = conditions: brain, iv, 10 mg/kg
# [26] = Brain concentration after 2 hr at a dose of 10 mg/kg when administered intravenously; conditions: iv
# [27] = Brain concentration after 4 hr at a dose of 10 mg/kg when administered perorally; conditions: po
# Rattus norvegicus [28] = assay: Area under curve was evaluated in rat plasma when administered intravenously at a dose of 10 mg/kg for 4 or 6 hours; type: ADME, organism-based; parameters: dose 10 mg/kg, route intravenous; conditions: in vivo, iv; in short: as §2
# [29] = Volume of distribution in rat plasma when administered intraperitoneally at a dose of 10 mg/kg; conditions: ip
# Rattus norvegicus [30] = assay: Area under curve was evaluated in rat plasma when administered perorally at a dose of 100 mg/kg for infinite hours; type: ADME, organism-based; parameters: time infinity, dose 100 mg/kg, route oral; conditions: in vivo, po; in short: as §2
# [31] = Maximum concentration achieved in rat plasma when administered intraperitoneally at a dose of 10 mg/kg; type: ADME, organism-based; parameters: dose 10 mg/kg, route intraperitoneal; conditions: ip; in short: as §1
# [32] = Plasma concentration after 2 hr at a dose of 10 mg/kg when administered perorally; conditions: po
# [33] = Maximum concentration achieved in rat plasma when administered intravenously at a dose of 10 mg/kg; type: ADME, organism-based; parameters: dose 10 mg/kg, route intravenous; conditions: iv; in short: as §1
# [34] = Plasma concentration after 2 hr at a dose of 10 mg/kg when administered intraperitoneally; conditions: ip
# [35] = Time of maximum concentration achieved in rat plasma when administered intraperitoneally at a dose of 10 mg/kg; type: ADME, organism-based; parameters: dose 10 mg/kg, route intraperitoneal; conditions: ip; in short: as §1
# [36] = Time of maximum concentration achieved in rat brain when administered intravenously at a dose of 10 mg/kg; type: ADME, organism-based; parameters: dose 10 mg/kg, route intravenous; conditions: iv; in short: as §1
# [37] = Brain concentration after 2 hr at a dose of 10 mg/kg when administered intraperitoneally; conditions: ip
# [38] = Brain concentration after 0.5 h at a dose of 100 mg/kg when administered perorally; conditions: po
# [39] = Plasma concentration after 6 hr at a dose of 100 mg/kg when administered perorally; conditions: po
# in vivo [40] = conditions: plasma, ip, 10 mg/kg
# [41] = Maximum concentration achieved in rat brain when administered perorally at a dose of 10 mg/kg; type: ADME, organism-based; parameters: dose 10 mg/kg, route oral; conditions: po; in short: as §1
# [42] = Maximum concentration achieved in rat brain when administered intraperitoneally at a dose of 10 mg/kg; type: ADME, organism-based; parameters: dose 10 mg/kg, route intraperitoneal; conditions: ip; in short: as §1
# [43] = Brain concentration after 6 hr at a dose of 100 mg/kg when administered perorally; conditions: po
# [44] = Half-life in rat brain when administered intraperitoneally at a dose of 10 mg/kg; type: ADME, organism-based; parameters: dose 10 mg/kg, route intraperitoneal; conditions: ip
# Rattus norvegicus [45] = assay: Area under curve was evaluated in rat brain when administered intraperitoneally at a dose of 10 mg/kg for 4 or 6 hours; type: ADME, organism-based; parameters: dose 10 mg/kg, route intraperitoneal; conditions: in vivo, ip
# [46] = Half-life in rat plasma when administered intravenously at a dose of 10 mg/kg; type: ADME, organism-based; parameters: dose 10 mg/kg, route intravenous; conditions: iv; in short: as §2
# Rattus norvegicus [47] = assay: Area under curve was evaluated in rat brain when administered perorally at a dose of 10 mg/kg for 4 or 6 hours; type: ADME, organism-based; parameters: dose 10 mg/kg, route oral; conditions: in vivo, po
# [48] = Maximum concentration achieved in rat brain when administered intravenously at a dose of 10 mg/kg; type: ADME, organism-based; parameters: dose 10 mg/kg, route intravenous; conditions: iv; in short: as §1
smiles,measurement,setting,value
N[C@](CC1c2ccccc2Oc2ccccc21)(C(=O)O)[C@H]1C[C@@H]1C(=O)O,Tmax,[1],15 min
same,concentration at 0.5 h,[2],1.7 ng/g
same,concentration at 1 h,[3],235 ng/g
same,Cmax,[4],30 ng/g
same,concentration at 0.5 h,[5],10700 ng/mL
same,clearance,[6],19.8 mL/min/kg
same,concentration at 1 h,[7],2440 ng/mL
same,concentration at 1 h,[8],2.1 ng/g
same,half-life,[9],326 min
same,half-life,[10],26.4 min
same,Vd,Rattus norvegicus [11],0.83 L/kg
same,half-life,[12],116 min
same,concentration at 1 h,[13],48.3 ng/mL
same,concentration at 0.5 h,[14],243 ng/g
same,AUC,Rattus norvegicus [15],12800 ng·h/mL
same,concentration at 4 h,[16],95.5 ng/mL
same,Tmax,[17],60 min
same,AUC,Rattus norvegicus [18],1790 ng·h/mL
same,IC50,[19],2.9 nM
same,concentration at 0.5 h,[20],197 ng/mL
same,concentration at 2 h,[21],845 ng/mL
same,concentration at 1 h,[22],475 ng/mL
same,concentration at 4 h,[23],145 ng/g
same,concentration at 0.25 h,in vivo [24],211 ng/g
same,concentration at 1 h,in vivo [25],188 ng/g
same,concentration at 2 h,[26],177 ng/g
same,concentration at 4 h,[27],7.4 ng/g
same,AUC,Rattus norvegicus [28],8370 ng·h/mL
same,Vd,[29],0.49 L/kg
same,AUC,Rattus norvegicus [30],1660 ng·h/mL
same,Cmax,[31],14300 ng/mL
same,concentration at 2 h,[32],50 ng/mL
same,Cmax,[33],12000 ng/mL
same,concentration at 2 h,[34],1120 ng/mL
same,Tmax,[35],15 min
same,Tmax,[36],30 min
same,concentration at 2 h,[37],202 ng/g
same,concentration at 0.5 h,[38],5.1 ng/g
same,concentration at 6 h,[39],102 ng/mL
same,concentration at 0.25 h,in vivo [40],14300 ng/mL
same,Cmax,[41],7.4 ng/g
same,Cmax,[42],246 ng/g
same,concentration at 6 h,[43],29.6 ng/g
same,half-life,[44],285 min
same,AUC,Rattus norvegicus [45],774 ng·h/mL
same,half-life,[46],28.8 min
same,AUC,Rattus norvegicus [47],26.4 ng·h/mL
same,Cmax,[48],243 ng/g

# — ChEMBL document CHEMBL1131460, “2-substituted (2SR)-2-amino-2-((1SR,2SR)-2-carboxycycloprop-1-yl)glycines as potent and selective antagonists of group II metabotropic glutamate receptors. 2. Effects of aromatic substitution, pharmacological characterization, and bioavailability” (J Med Chem, 1998)
